The values that follow come from ChEMBL document CHEMBL4414623, “Rapid Metabolization of Protectin D1 by β-Oxidation of Its Polar Head Chain” (J Med Chem, 2019).

The structures appear in SMILES notation. Activity calls are given as the source filed them. No cut-off for these calls is given here.

Data set [1] can be described thus: Drug level in human HepG2 cells treated with 13 uM Protectin-D1 assessed as compound formation incubated for 4 hrs by RP-HPLC/MS analysis. It counts as ADME, cell-based. Particulars: hepg2, 4 h. A digest of the protocol: (§1)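 HepG2 cells were kept in serum-free medium and incubated for 4 h with 13 μM NPD1 (final) or ethanol vehicle. Media were extracted and run on RP-HPLC with a linear ion trap ESI-MS, using full scans at m/z 100-1000. Peaks present only in NPD1 incubates were located from single-ion chromatograms. MS/MS spectra were collected and compared with those of synthetic standards.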

Data set [2] in a line: Drug metabolism in human HepG2 cells assessed as parent compound remaining level at 13 uM after 24 hrs by LC-MS/MS analysis relative to control. It counts as ADME, cell-based. Particulars: read-out: Stability. A digest of the protocol: (§2)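 Medium was spiked with d4-LTB4 internal standard, SPE-extracted, and quantified by RP-HPLC coupled to triple quadrupole SRM. Amounts are given as nmol per mg cell protein (Bradford) or as % of NPD1 at T0.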

Data set [3] in a line: Drug metabolism in human HepG2 cells assessed as 3Z,6R,7E,9E,11Z,13S,15Z)-6,13-Dihydroxyoctadeca-3,7,9,11,15-pentaenoic Acid formation at 13 uM up to 24 hrs by LC-MS/MS analysis. The conditions noted are these: hepg2, 24 h. The data set is classed as ADME, cell-based. A digest of the protocol: as §2
The species entered for data set [4] is Homo sapiens. Put plainly: Inhibition of LTB4-induced chemotaxis in human polymorphonuclear leukocytes at 0.01 to 10 nM incubated for 90 mins by Diff-Quick staining based densitometric analysis. The data set is classed as functional, cell-based. The essentials: (§3)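 Human peripheral blood PMNL from healthy NSAID-free donors were isolated by Percoll and hypotonic lysis. Migration toward 10 nM LTB4 in RPMI/0.1% BSA was run in a 48-well microchamber with 5 μm polycarbonate filters, 2×10^6 cells/mL. Test agents at 0.01–10 nM or EtOH were added to both compartments. After 90 min at 37°C, migrated cells were stained and read by densitometry. Sextuplicates, 3–4 donors, normalized to negative controls.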

A short description of data set [5]: Drug metabolism in human HepG2 cells assessed as 22-OH-NPD1 formation at 13 uM incubated for 4 hrs by RP-HPLC/MS analysis. The data set is classed as ADME, cell-based. The conditions noted are these: hepg2, 4 h. A digest of the protocol: as §1
The nature of data set [6]: Drug metabolism in human HepG2 cells assessed as (5Z,8R,9E,11E,13Z,15S,17Z)-8,15-Dihydroxyicosa-5,9,11,13,17-pentaenoic Acid formation at 13 uM incubated for 4 hrs by RP-HPLC/MS analysis. It counts as ADME, cell-based. Particulars: hepg2, 4 h. A digest of the protocol:
as §1

Data set [7] can be described thus: Drug metabolism in human HepG2 cells assessed as 3Z,6R,7E,9E,11Z,13S,15Z)-6,13-Dihydroxyoctadeca-3,7,9,11,15-pentaenoic Acid formation at 13 uM incubated for 4 hrs by RP-HPLC/MS analysis. The data set is classed as ADME, cell-based. The conditions noted are these: hepg2, 4 h. A digest of the protocol: as §1
Data set [8] can be described thus: Drug metabolism in human HepG2 cells assessed as 22-OH-NPD1 formation at 13 uM incubated for 4 hrs by tandem mass spectrometric analysis. It counts as ADME, cell-based. The conditions noted are these: hepg2, 4 h. A digest of the protocol: as §1
Data set [9] is described as follows: Drug metabolism in human HepG2 cells assessed as (5Z,8R,9E,11E,13Z,15S,17Z)-8,15-Dihydroxyicosa-5,9,11,13,17-pentaenoic Acid formation at 13 uM incubated for 4 hrs by tandem mass spectrometric analysis. It counts as ADME, cell-based. The conditions noted are these: hepg2, 4 h. A digest of the protocol:
as §1

The nature of data set [10]: Drug metabolism in human HepG2 cells assessed as 3Z,6R,7E,9E,11Z,13S,15Z)-6,13-Dihydroxyoctadeca-3,7,9,11,15-pentaenoic Acid formation at 13 uM incubated for 4 hrs by tandem mass spectrometric analysis. The data set is classed as ADME, cell-based. Particulars: hepg2, 4 h. The essentials:
as §1

A short description of data set [11]: Drug metabolism in human HepG2 cells treated with 13 uM Protectin-D1 assessed as compound formation incubated for 4 hrs by tandem mass spectrometric analysis. The data set is classed as ADME, cell-based. The conditions noted are these: hepg2, 4 h. The essentials:
as §1

Data set [12] in a line: Drug metabolism in human HepG2 cells assessed as (5Z,8R,9E,11E,13Z,15S,17Z)-8,15-Dihydroxyicosa-5,9,11,13,17-pentaenoic Acid formation at 13 uM after 30 mins by LC-MS/MS analysis. It counts as ADME, cell-based. The conditions noted are these: hepg2, 0.5 h. A digest of the protocol: as §2
Data set [13] in a line: Drug metabolism in human HepG2 cells assessed as 3Z,6R,7E,9E,11Z,13S,15Z)-6,13-Dihydroxyoctadeca-3,7,9,11,15-pentaenoic Acid formation at 13 uM after 30 mins by LC-MS/MS analysis. The data set is classed as ADME, cell-based. The conditions noted are these: hepg2, 0.5 h. A digest of the protocol: as §2
Data set [14] in a line: Drug metabolism in human HepG2 cells assessed as (5Z,8R,9E,11E,13Z,15S,17Z)-8,15-Dihydroxyicosa-5,9,11,13,17-pentaenoic Acid formation at 13 uM up to 8 hrs by LC-MS/MS analysis. The conditions noted are these: hepg2, 8 h. It counts as ADME, cell-based. The essentials:
as §2

Data set [15] can be described thus: Drug metabolism in human HepG2 cells assessed as (5Z,8R,9E,11E,13Z,15S,17Z)-8,15-Dihydroxyicosa-5,9,11,13,17-pentaenoic Acid formation at 13 uM after 24 hrs by LC-MS/MS analysis. Particulars: hepg2, 24 h. The data set is classed as ADME, cell-based. The essentials:
as §2

Data set [16] in a line: Drug metabolism in human HepG2 cells assessed as 3Z,6R,7E,9E,11Z,13S,15Z)-6,13-Dihydroxyoctadeca-3,7,9,11,15-pentaenoic Acid formation at 13 uM after 24 hrs by LC-MS/MS analysis. It counts as ADME, cell-based. Particulars: hepg2, 24 h. The essentials: as §2
The nature of data set [17]: Drug metabolism in human HepG2 cells at 0.52 uM measured at 30 mins by LC-MS/MS analysis. The data set is classed as ADME, cell-based. The conditions noted are these: read-out: Drug metabolism. The essentials:
as §2

Data set [18] can be described thus: Half life in human HepG2 cells at 13 uM by LC-MS/MS analysis. The data set is classed as ADME, cell-based. A digest of the protocol:
as §2

Data set [19] is described as follows: Half life in human HepG2 cells at 2.6 uM by LC-MS/MS analysis. The data set is classed as ADME, cell-based. The essentials:
as §2

Data set [20] can be described thus: Half life in human HepG2 cells at 0.52 uM by LC-MS/MS analysis. It counts as ADME, cell-based. The essentials:
as §2

Data set [21] can be described thus: Drug metabolism in human HepG2 cells assessed as Tmax for 3Z,6R,7E,9E,11Z,13S,15Z)-6,13-Dihydroxyoctadeca-3,7,9,11,15-pentaenoic Acid formation at 0.52 uM by LC-MS/MS analysis. The conditions noted are these: hepg2, 0.52 µM. The data set is classed as ADME, cell-based. A digest of the protocol:
as §2

Data set [22] can be described thus: Drug metabolism in human HepG2 cells assessed as Tmax for 3Z,6R,7E,9E,11Z,13S,15Z)-6,13-Dihydroxyoctadeca-3,7,9,11,15-pentaenoic Acid formation at 2.6 uM by LC-MS/MS analysis. It counts as ADME, cell-based. The conditions noted are these: hepg2, 2.6 µM. The essentials: as §2
Data set [23] is described as follows: Drug metabolism in human HepG2 cells assessed as hexanor-NPD1 formation at 13 uM incubated for 4 hrs by RP-HPLC/MS analysis. It counts as ADME, cell-based. Particulars: hepg2, 4 h. A digest of the protocol:
as §1

Data set [24] is described as follows: Drug metabolism in human HepG2 cells assessed as omega-hydroxylated dinor-NPD1 formation at 13 uM incubated for 4 hrs by RP-HPLC/MS analysis. The data set is classed as ADME, cell-based. The conditions noted are these: hepg2, 4 h. The essentials: as §1
Data set [25] is described as follows: Drug level in healthy human urine assessed as drug recovery at 50 ng measured up to 24 hrs at room temperature in presence of BHT by LC-MS/MS analysis. It counts as ADME, tissue-based. Particulars: urine of healthy humans, read-out: Drug recovery.
Data set [26] in a line: Drug excretion in healthy human urine by LC-MS/MS analysis. It counts as ADME, tissue-based. The conditions noted are these: in vivo.
A short description of data set [27]: Drug excretion in healthy human urine assessed as (5Z,8R,9E,11E,13Z,15S,17Z)-8,15-Dihydroxyicosa-5,9,11,13,17-pentaenoic Acid formation by LC-MS/MS analysis. The data set is classed as ADME, tissue-based. Particulars: in vivo.
A short description of data set [28]: Drug excretion in healthy human urine assessed as 3Z,6R,7E,9E,11Z,13S,15Z)-6,13-Dihydroxyoctadeca-3,7,9,11,15-pentaenoic Acid formation by LC-MS/MS analysis. It counts as ADME, tissue-based. Particulars: in vivo.
The species named for data set [29] is Homo sapiens. Put plainly: Inhibition of LTB4-induced chemotaxis in human polymorphonuclear leukocytes incubated for 90 mins by Diff-Quick staining based densitometric analysis. The data set is classed as functional, cell-based. A digest of the protocol:
as §3

In data set [30] the test system is Mus musculus. As to the kind of experiment: Antiinflammatory activity in FVB mouse model of acute pulmonary inflammation assessed as reduction in number of infiltrating neutrophils in BAL fluid at 10 ng administered intratracheally with lipopolysaccharide measured at 24 hrs by FACS analysis. It counts as functional. The essentials: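 Female FVB mice, 7–8 weeks old, acclimated at least 5 days. Intratracheal challenge with 50 μL LPS (250 μg/mL in PBS) containing 10 ng test agent or vehicle (EtOH, 2% final). Controls received PBS with 2% EtOH. BAL collected 24 h later (three 0.6 ml PBS washes). Neutrophils counted by FACS as CD45+ F4/80− Ly6G^hi CD11b^hi, absolute numbers from counting tubes; mean ± SEM, n=3.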

The nature of data set [31]: Stability in human HepG2 cells at 0.52 uM up to 4 hrs by LC-MS/MS analysis. Particulars: hepg2, 4 h. The data set is classed as ADME, cell-based. The essentials:
(§4)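 HepG2 cells in serum-free medium were incubated with 2.6 or 0.52 μM final NPD1 or LTE4. Medium was collected at 30 min, 1 h and 4 h, spiked with d4-LTB4 and d5-LTE4, SPE-extracted and quantified by LC-MS/MS SRM. Results are expressed as % of the amount measured at T0.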

Data set [32] is described as follows: Stability in human HepG2 cells at 2.6 uM up to 4 hrs by LC-MS/MS analysis. The data set is classed as ADME, cell-based. Particulars: hepg2, 4 h. A digest of the protocol: as §4

As to `CC/C=C\C[C@H](O)\C=C/C=C/C=C/[C@H](O)C/C=C\CCCC(=O)O`, the Drug uptake result in data set [1] was “Active”. Moreover, in data set [2], the remaining at 24 h, 13 µM is under 0.1%. For the same compound, the Drug metabolism result in [3] is recorded as “Metabolite_Detected”. In addition, the inhibition entry in data set [4] is “inactive”.
On to `O=C(O)CC/C=C\C/C=C\C[C@@H](O)/C=C/C=C/C=C\[C@@H](O)C/C=C\CCO`, for which the Drug uptake result in data set [1] was “Active”.
As for `CC/C=C\C[C@H](O)\C=C/C=C/C=C/[C@H](O)C/C=C\C/C=C\CCC(=O)O`, the Drug metabolism result in [5], in data set [6], in [7], in data set [8], in data set [9] and in data set [10] was “Metabolite_Detected” in each case. Besides, the Drug metabolism entry in data set [12] is listed as “Metabolite_Detected”; in [13], “Metabolite_Detected”; in [14], “Metabolite_Detected”; in data set [15], “Metabolite_Notdetected”; in [16] it was “Metabolite_Detected”; in data set [23] it was “Metabolite_Detected”. Besides, the Drug metabolism result in [24] is “Metabolite_Detected”. Besides, the Drug uptake entry in data set [11] was “Active”. In addition, the remaining at 24 h, 13 µM in data set [2] was determined as 0%. In data set [17], the metabolised at 0.5 h, 0.52 µM was over 50%. The compound further showed a half-life at 13 µM in [18] of over 4 h. The half-life at 2.6 µM in [19] is 1 h. In addition, the half-life at 0.52 µM in data set [20] was found to be 0.5 h. Further, the time of peak concentration (Tmax) in data set [21] and in data set [22] was 4 h each time. Moreover, the remaining at 24 h, 50 ng in [25] amounted to 106%. For the same compound, the Drug excretion entry in data set [26], in data set [27] and in data set [28] was “Metabolite_Notdetected” each time. Moreover, the inhibition entry in data set [29] is “Dose-dependent effect”.
As for `CC/C=C\C[C@H](O)\C=C/C=C/C=C/[C@H](O)C/C=C\CC(=O)O`, the Drug uptake entry in data set [1] is “Active”. Further, the inhibition entry in data set [4] is “Active”. For the same compound, the “inhibition (INH)” value in data set [30] is listed as 20%.
For `CCCCC/C=C\C\C=C/C=C/C=C/[C@@H](SC[C@H](N)C(=O)O)[C@@H](O)CCCC(=O)O` [LEUKOTRIEN E4], the Stability entry in data set [31] and in [32] was “Stable” in each case. Besides, the Drug excretion result in data set [26] is “Metabolite_Detected”.
